Test results taken from ChEMBL document CHEMBL1800025 (J Med Chem, 2011).
Calls of active or inactive are those of the source. The rule behind the calls is not given here.

Experiments:
[1] = target: Serine/threonine-protein kinase pim-1 (Homo sapiens, UniProt P11309); assay: Inhibition of human recombinant Pim1
Outline: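 Kinase assayed in buffer C (25 mM Mops pH 7.2, 60 mM beta-glycerophosphate, 30 mM p-nitrophenylphosphate, 15 mM MgCl2, 5 mM EGTA, 1 mM DTT, 0.1 mM vanadate) with 1 mg/mL histone H1. DMSO controls.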

Sus scrofa = species: Sus scrofa; assay: Inhibition of pig brain CK1 delta/epsilon using RRKHAAIGpSAYSITA as substrate at 10 uM
Outline: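 Native CK1δ/ε from porcine brain, assayed in 3-fold diluted buffer C with 25 μM CKS peptide substrate. 15 μM ATP final, 30 C. Activity is percent of uninhibited control after blank subtraction, with DMSO controls. Inhibitor tested over a range of concentrations up to 10 μM.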

[2] = target: Dual specificity tyrosine-phosphorylation-regulated kinase 1A (Rattus norvegicus, UniProt Q63470); assay: Inhibition of rat recombinant GST-tagged DYRK1A using KKISGRLSPIMTEQ as substrate and [gamma32]-ATP after 30 mins by scintillation counting
Outline: (§1)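 GST fusion kinases expressed in E. coli and purified on glutathione-agarose; DYRK1A is rat, DYRK2 is human. Assay buffer A (25 mM Tris-HCl pH 7.5, 10 mM MgCl2, 1 mM EGTA, 1 mM DTT, 50 μg/mL heparin) plus 0.15 mg/mL BSA. Product captured on P81 paper, washed in 1% phosphoric acid, scintillation counted. Activity expressed as percent of uninhibited control.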

[3] = target: Dual specificity protein kinase CLK1 (Mus musculus, UniProt P22518); assay: Inhibition of mouse recombinant GST-tagged CLK1 using GRSRSRSRSRSR as substrate
Outline: (§2)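 Mouse GST-fusion CLK1 or CLK3 expressed in E. coli. Assay buffer A (Tris-HCl pH 7.5, MgCl2, EGTA, DTT, heparin) plus 0.15 mg/mL BSA. RS peptide 1 μg/assay, 15 μM ATP final, 30 C. Blank subtracted; activity expressed as percent of activity without inhibitor. DMSO controls. Concentration range up to 10 μM.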

[4] = target: Dual specificity protein kinase CLK3 (Mus musculus, UniProt O35492); assay: Inhibition of mouse recombinant GST-tagged CLK3 using GRSRSRSRSRSR as substrate; outline: as §2
[5] = target: T1, Dual specificity tyrosine-phosphorylation-regulated kinase 2 (Homo sapiens, UniProt Q92630); assay: Inhibition of human recombinant GST-tagged DYRK2 using KKISGRLSPIMTEQ as substrate and [gamma32]-ATP after 30 mins by scintillation counting; outline: as §1
T1 sequence (Q92630 whole entry): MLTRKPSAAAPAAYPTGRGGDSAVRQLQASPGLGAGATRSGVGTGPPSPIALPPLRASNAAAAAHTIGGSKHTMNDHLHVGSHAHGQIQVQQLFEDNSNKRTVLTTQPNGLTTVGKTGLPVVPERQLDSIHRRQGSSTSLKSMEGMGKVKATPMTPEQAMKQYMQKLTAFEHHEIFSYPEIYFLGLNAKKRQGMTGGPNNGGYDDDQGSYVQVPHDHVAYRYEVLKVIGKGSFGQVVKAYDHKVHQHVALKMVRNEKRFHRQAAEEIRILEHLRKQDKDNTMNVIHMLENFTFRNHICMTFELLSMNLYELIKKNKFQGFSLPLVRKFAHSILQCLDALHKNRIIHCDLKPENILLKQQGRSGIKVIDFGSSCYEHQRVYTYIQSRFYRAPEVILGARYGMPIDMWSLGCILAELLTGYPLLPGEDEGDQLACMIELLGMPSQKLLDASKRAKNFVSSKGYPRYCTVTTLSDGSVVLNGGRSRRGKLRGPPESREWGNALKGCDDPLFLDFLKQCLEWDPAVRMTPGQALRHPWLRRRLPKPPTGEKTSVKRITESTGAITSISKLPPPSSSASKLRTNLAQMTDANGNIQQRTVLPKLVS

[6] = test system: Cyclin-dependent kinase 5/p25 (Homo sapiens); assay: Inhibition of human recombinant CDK5/p25 at 10 uM
[7] = target: Glycogen synthase kinase-3 alpha/beta (Sus scrofa); assay: Inhibition of pig brain GSK-3alpha/beta

Serine/threonine-protein kinase pim-1, sequence (P11309 whole entry): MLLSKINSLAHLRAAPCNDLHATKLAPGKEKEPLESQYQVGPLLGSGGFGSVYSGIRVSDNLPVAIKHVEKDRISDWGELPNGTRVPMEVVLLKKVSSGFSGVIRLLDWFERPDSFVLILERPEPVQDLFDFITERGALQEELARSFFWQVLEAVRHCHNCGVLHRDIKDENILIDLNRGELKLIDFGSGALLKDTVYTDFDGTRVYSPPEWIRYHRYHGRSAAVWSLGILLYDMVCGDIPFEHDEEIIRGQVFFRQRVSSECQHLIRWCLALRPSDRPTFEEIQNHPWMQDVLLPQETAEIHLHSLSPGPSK
Dual specificity protein kinase CLK1, sequence (P22518 whole entry, the tested form may be a part): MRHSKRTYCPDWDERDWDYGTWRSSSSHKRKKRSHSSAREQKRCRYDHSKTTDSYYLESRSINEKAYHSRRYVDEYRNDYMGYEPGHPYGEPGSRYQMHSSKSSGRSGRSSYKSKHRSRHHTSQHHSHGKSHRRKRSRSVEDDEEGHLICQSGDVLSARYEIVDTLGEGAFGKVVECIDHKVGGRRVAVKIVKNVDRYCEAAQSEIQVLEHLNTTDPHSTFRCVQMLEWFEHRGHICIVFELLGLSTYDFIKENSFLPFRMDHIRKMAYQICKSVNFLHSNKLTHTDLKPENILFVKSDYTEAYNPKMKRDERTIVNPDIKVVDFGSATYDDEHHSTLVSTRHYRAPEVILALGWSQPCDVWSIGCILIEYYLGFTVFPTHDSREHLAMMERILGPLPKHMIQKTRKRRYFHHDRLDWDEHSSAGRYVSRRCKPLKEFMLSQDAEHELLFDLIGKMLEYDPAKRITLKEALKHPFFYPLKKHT
Dual specificity protein kinase CLK3, sequence (O35492 whole entry): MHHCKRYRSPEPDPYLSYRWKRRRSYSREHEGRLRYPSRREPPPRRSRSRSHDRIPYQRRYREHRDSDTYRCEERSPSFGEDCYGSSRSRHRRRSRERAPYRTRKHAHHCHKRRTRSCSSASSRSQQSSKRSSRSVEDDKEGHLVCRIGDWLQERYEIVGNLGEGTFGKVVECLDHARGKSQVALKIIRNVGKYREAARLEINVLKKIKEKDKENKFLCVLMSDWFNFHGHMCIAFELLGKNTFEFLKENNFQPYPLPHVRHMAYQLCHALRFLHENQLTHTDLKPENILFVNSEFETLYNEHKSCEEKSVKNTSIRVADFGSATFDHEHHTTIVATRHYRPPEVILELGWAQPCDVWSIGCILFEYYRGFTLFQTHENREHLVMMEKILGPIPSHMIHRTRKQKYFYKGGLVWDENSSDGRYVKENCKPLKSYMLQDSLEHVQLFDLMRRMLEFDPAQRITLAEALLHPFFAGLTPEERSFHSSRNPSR

Structure (SMILES) | IC50 [1] | inhibition (Sus scrofa) | IC50 [2] | IC50 [3] | IC50 [4] | IC50 [5] | inhibition [6] | IC50 [7]
CCCCNC1=N/C(=C\c2ccc3c(c2)OCO3)C(=O)N1C | 4600 nM | inactive | 500 nM | 130 nM | 1100 nM | 610 nM | – | –
O=C1NC(Nc2ccc3c(c2)OCO3)=N/C1=C\c1ccc2c(c1)OCO2 | 5000 nM | inactive | 66 nM | 170 nM | 360 nM | 40 nM | – | –
CN1C(=O)/C(=C/c2ccc3c(c2)OCO3)N=C1NC1CCCC1 | 300 nM | inactive | 3700 nM | 140 nM | > 10000 nM | 6000 nM | – | –
O=C1NC(Nc2ccc3c(c2)OCCO3)=N/C1=C\c1ccc2c(c1)OCO2 | > 10000 nM | inactive | 170 nM | 320 nM | > 10000 nM | 110 nM | inactive | > 10000 nM
Cc1ccc(NC2=N/C(=C\c3ccc4c(c3)OCO4)C(=O)N2)cc1 | 9000 nM | inactive | 170 nM | 320 nM | > 10000 nM | 61 nM | – | –
COCCNC1=N/C(=C\c2ccc3c(c2)OCO3)C(=O)N1C | > 10000 nM | inactive | 570 nM | 73 nM | 3100 nM | 770 nM | – | –
CN1C(=O)/C(=C/c2ccc3c(c2)OCO3)N=C1NCc1ccc2c(c1)OCO2 | 590 nM | inactive | 3200 nM | 230 nM | > 10000 nM | 3300 nM | – | –
CCOC(=O)C(=O)NC1=N/C(=C\c2ccc3c(c2)OCO3)C(=O)N1C | 7000 nM | inactive | 6100 nM | 3100 nM | > 10000 nM | 6500 nM | inactive | > 10000 nM
CN1C(=O)/C(=C/c2ccc3c(c2)OCO3)N=C1NCCO | > 10000 nM | inactive | 7000 nM | 120 nM | > 10000 nM | 10000 nM | inactive | 1300 nM
CCCNC1=N/C(=C\c2ccc3c(c2)OCO3)C(=O)N1C | 4500 nM | inactive | 540 nM | 310 nM | 1200 nM | 550 nM | – | –
CC(=O)NC1=N/C(=C\c2ccc3c(c2)OCO3)C(=O)N1C | > 10000 nM | inactive | 3100 nM | 2400 nM | > 10000 nM | 5100 nM | – | –
CC(C)CNC1=N/C(=C\c2ccc3c(c2)OCO3)C(=O)N1C | 2000 nM | inactive | 170 nM | 120 nM | 900 nM | 210 nM | inactive | 3100 nM
O=C1NC(NCC2CC2)=N/C1=C\c1ccc2c(c1)OCO2 | 1500 nM | inactive | 100 nM | 83 nM | 610 nM | 47 nM | inactive | 4700 nM
CN1C(=O)/C(=C/c2ccc3c(c2)OCO3)N=C1Nc1ccc(O)cc1 | 4000 nM | inactive | 440 nM | 1000 nM | 3900 nM | 1100 nM | – | –
CC(C)CCNC1=N/C(=C\c2ccc3c(c2)OCO3)C(=O)N1C | 2100 nM | inactive | 460 nM | 160 nM | 960 nM | 560 nM | inactive | 2000 nM
C=CCNC1=N/C(=C\c2ccc3c(c2)OCO3)C(=O)N1C | 4200 nM | inactive | 440 nM | 200 nM | 880 nM | 620 nM | inactive | 1600 nM
CN1C(=O)/C(=C/c2ccc3c(c2)OCO3)N=C1NCc1ccccc1 | 3700 nM | inactive | 380 nM | 200 nM | 940 nM | 560 nM | inactive | > 10000 nM
CCNC1=N/C(=C\c2ccc3c(c2)OCO3)C(=O)N1C | 7200 nM | inactive | 580 nM | 170 nM | 2100 nM | 640 nM | inactive | 16000 nM
CN1C(=O)/C(=C/c2ccc3c(c2)OCO3)N=C1NCCCCCO | 6100 nM | inactive | 2100 nM | 140 nM | 7000 nM | 2000 nM | – | –
O=C1NC(Nc2ccc(O)cc2)=N/C1=C\c1ccc2c(c1)OCO2 | 1200 nM | inactive | 96 nM | 60 nM | 520 nM | 60 nM | – | –
CN1C(=O)/C(=C/c2ccc3c(c2)OCO3)N=C1Nc1ccc2c(c1)OCO2 | > 10000 nM | inactive | 400 nM | 160 nM | > 10000 nM | 100 nM | inactive | 5800 nM
CCCNC1=N/C(=C\c2ccc3c(c2)OCO3)C(=O)N1 | 2500 nM | inactive | 240 nM | 130 nM | 2200 nM | 120 nM | inactive | 7300 nM
COc1ccc(NC2=N/C(=C\c3ccc4c(c3)OCO4)C(=O)N2)cc1 | > 10000 nM | inactive | 110 nM | 830 nM | 10000 nM | 80 nM | – | –
CN1C(=O)/C(=C/c2ccc3c(c2)OCO3)N=C1NCCN1CCOCC1 | 6200 nM | inactive | 1200 nM | 80 nM | 8000 nM | 1600 nM | inactive | 4000 nM
CN1C(=O)/C(=C/c2ccc3c(c2)OCO3)N=C1Nc1ccccc1 | 2600 nM | inactive | 310 nM | 84 nM | 4600 nM | 460 nM | – | –
CN1C(=O)/C(=C/c2ccc3c(c2)OCO3)N=C1NCCN | 3100 nM | inactive | 910 nM | 190 nM | 5000 nM | 710 nM | inactive | 910 nM
CC(C)NC1=N/C(=C\c2ccc3c(c2)OCO3)C(=O)N1C | 4000 nM | inactive | 390 nM | 260 nM | 2000 nM | 530 nM | – | –
CNC1=N/C(=C\c2ccc3c(c2)OCO3)C(=O)N1C | 3500 nM | inactive | 2100 nM | 770 nM | 3200 nM | 2200 nM | – | –
CN1C(=O)/C(=C/c2ccc3c(c2)OCO3)N=C1NCCCO | 6500 nM | inactive | 280 nM | 233 nM | 3900 nM | 470 nM | – | –
